# Assay results of several laboratories.
# Lines come from different studies, so protocols differ.
# Target: Homeodomain-interacting protein kinase 1 (HIPK1, Homo sapiens, UniProt Q86Z02)
Structure (SMILES),assay,setting,quantity,value
CCCCC(=O)Nc1ccc(-c2ccc3ncn(CCC)c(=O)c3c2)cn1,"binding, competition with immobilised ligand",0.5 µM,remaining binding,88%
C1=C/COCc2cc(ccc2OCCN2CCCC2)Nc2nccc(n2)-c2cccc(c2)COC/1,binding,0.1 µM,remaining binding,6.7%
Cc1ccc(NC(=O)c2ccnc(C(F)(F)F)c2)cc1-c1cc(OCCO)nc(N2CCOCC2)c1,"binding, competition with immobilised ligand",1 µM,remaining binding,93%
C#Cc1cc(-c2cc(Nc3nc(N[C@@H](C)c4ccc(F)cn4)ncc3Cl)n[nH]2)ccc1C=O,"enzyme activity, inhibitor",0.2 µM,inhibition,22.6%
C=CC(=O)N1CCC[C@@H](n2nc(-c3ccc(Oc4ccccc4)cc3)c3c(N)ncnc32)C1,"enzyme activity, inhibitor",1 µM,inhibition,22%
COc1ccc2oc(-c3ccc4nc(N)oc4c3)c/c(=N\c3ccccc3NC(=O)CCN)c2c1,binding,1 µM,remaining binding,103%
C=CC(=O)N1CCC([C@@H]2CCNc3c(C(N)=O)c(-c4ccc(Oc5ccccc5)cc4)nn32)CC1,"enzyme activity, inhibitor",1 µM,inhibition,26%
C[C@H]1CC[C@H](n2c3cnccc3c3cnc(Nc4ccc5c(n4)CCN(C(=O)CO)C5)nc32)CC1,"binding, competition with immobilised ligand",1 µM,remaining binding,45%
